# Laboratory results published in ChEMBL document CHEMBL1821594, “Synthesis and anticancer evaluation of novel 2-cyclopropylimidazo[2,1-b][1,3,4]-thiadiazole derivatives” (2011).
# Experiments:
# Format in all cases: functional
# [1] = system: CCRF-CEM; assay: Antitumor activity against human CCRF-CEM cells after 48 hrs by SRB assay
# Procedure, shortened: (§1)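 Cells grown in RPMI 1640 with 5% FBS and 2 mM L-glutamine and seeded at 5000–40,000 cells/well according to doubling time. They were preincubated 24 h at 37 °C, 5% CO2, then exposed to DMSO-solubilized compound for 48 h. Adherent cells were fixed with cold TCA (10% final), suspension cells with 16% final. Stained with 0.4% SRB; absorbance at 515 nm. Percent growth calculated against time-zero and control plates.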
# [2] = system: HL-60(TB); assay: Antitumor activity against human HL-60(TB) cells after 48 hrs by SRB assay; conditions: HL-60, 48 h
# Procedure, shortened: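 NCI-60 protocol: cells in RPMI 1640 with 5% FBS and 2 mM glutamine, preincubated 24 h at 37 °C with 5% CO2. Compounds from DMSO stock, tested at 10^-5 M single dose or five 10-fold doses, for 48 h. Suspension cells fixed in settled form (16% TCA final), then SRB stained and read at 515 nm. % growth is calculated against time-zero and control plates; GI50, TGI and LC50 are derived.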
# [3] = system: SK-MEL-5; assay: Antitumor activity against human SK-MEL-5 cells after 48 hrs by SRB assay; conditions: SK-MEL-5, 48 h; procedure, shortened: as §1
# [4] = system: UACC-62; assay: Antitumor activity against human UACC62 cells after 48 hrs by SRB assay; conditions: UACC-62, 48 h
# Procedure, shortened: (§2)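 NCI-60 protocol. Cells were grown in RPMI 1640 with 5% FBS and 2 mM L-glutamine, plated at 5000–40,000 cells/well, and preincubated 24 h at 37 °C, 5% CO2. Time-zero plates were TCA-fixed. Compounds were in DMSO and incubated 48 h. Fixation used cold TCA (final 16% for suspension SR; final 10% for adherent lines 2-7). Plates were stained with 0.4% SRB in 1% acetic acid, solubilized in 10 mM Tris base, and read at 515 nm. Percent growth was calculated from Tz, C and Ti.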
# [5] = system: OVCAR-8; assay: Antitumor activity against human OVCAR8 cells after 48 hrs by SRB assay; conditions: OVCAR-8, 48 h; procedure, shortened: as §1
# [6] = system: NCI/ADR-RES; assay: Antitumor activity against human NCI/ADR-RES cells after 48 hrs by SRB assay; procedure, shortened: as §1
# [7] = system: 786-0; assay: Antitumor activity against human 786-0 cells after 48 hrs by SRB assay; conditions: 786-0, 48 h; procedure, shortened: as §1
# [8] = system: A498; assay: Antitumor activity against human A498 cells after 48 hrs by SRB assay; conditions: A498, 48 h; procedure, shortened: as §1
# [9] = system: ACHN; assay: Antitumor activity against human ACHN cells after 48 hrs by SRB assay; procedure, shortened: as §1
# [10] = system: DU-145; assay: Antitumor activity against human DU145 cells after 48 hrs by SRB assay; conditions: DU-145, 48 h; procedure, shortened: as §1
# [11] = system: MCF7; assay: Antitumor activity against human MCF7 cells after 48 hrs by SRB assay; conditions: MCF7, 48 h; procedure, shortened: as §1
# [12] = system: MDA-MB-468; assay: Antitumor activity against human MDA-MB-468 cells after 48 hrs by SRB assay; conditions: MDA-MB-468, 48 h; procedure, shortened: as §1
# [13] = system: K562; assay: Antitumor activity against human K562 cells after 48 hrs by SRB assay; conditions: K562, 48 h; procedure, shortened: as §1
# [14] = system: MOLT-4; assay: Antitumor activity against human MOLT4 cells after 48 hrs by SRB assay; conditions: MOLT-4, 48 h; procedure, shortened: as §1
# [15] = system: RPMI-8226; assay: Antitumor activity against human RPMI8226 cells after 48 hrs by SRB assay; conditions: RPMI-8226, 48 h; procedure, shortened: as §1
# [16] = system: A549; assay: Antitumor activity against human A549 cells after 48 hrs by SRB assay; conditions: A549, 48 h; procedure, shortened: as §1
# [17] = system: EKVX; assay: Antitumor activity against human EKVX cells after 48 hrs by SRB assay; procedure, shortened: as §1
# [18] = system: HOP-92; assay: Antitumor activity against human HOP92 cells after 48 hrs by SRB assay; conditions: HOP-92, 48 h; procedure, shortened: as §1
# [19] = system: NCI-H23; assay: Antitumor activity against human NCI-H23 cells after 48 hrs by SRB assay; conditions: NCI-H23, 48 h; procedure, shortened: as §1
# [20] = system: COLO 205; assay: Antitumor activity against human COLO205 cells after 48 hrs by SRB assay; conditions: COLO 205, 48 h; procedure, shortened: as §1
# [21] = system: HCT-116; assay: Antitumor activity against human HCT116 cells after 48 hrs by SRB assay; conditions: HCT-116, 48 h; procedure, shortened: as §1
# [22] = system: HT-29; assay: Antitumor activity against human HT-29 cells after 48 hrs by SRB assay; conditions: HT-29, 48 h; procedure, shortened: as §1
# [23] = system: KM12; assay: Antitumor activity against human KM12 cells after 48 hrs by SRB assay; conditions: KM12, 48 h; procedure, shortened: as §1
# [24] = system: U-251; assay: Antitumor activity against human U251 cells after 48 hrs by SRB assay; conditions: U-251, 48 h; procedure, shortened: as §2
# [25] = system: M14; assay: Antitumor activity against human M14 cells after 48 hrs by SRB assay; conditions: M14, 48 h; procedure, shortened: as §1
# [26] = system: SK-MEL-2; assay: Antitumor activity against human SK-MEL-2 cells after 48 hrs by SRB assay; conditions: SK-MEL-2, 48 h; procedure, shortened: as §1
# [27] = system: SK-MEL-28; assay: Antitumor activity against human SK-MEL-28 cells after 48 hrs by SRB assay; conditions: SK-MEL-28, 48 h; procedure, shortened: as §1
# [28] = read-out: LC50 (the source's name)
smiles,measurement,setting,value
Clc1ccc(-c2nc3sc(C4CC4)nn3c2Br)cc1,GI50,[1],3.66 µM
same,TGI,[1],> 100 µM
same,CC50,[1]; [28],> 100 µM
same,GI50,[2],3.34 µM
same,TGI,[2],> 100 µM
same,CC50,[2]; [28],> 100 µM
same,GI50,[3],2.17 µM
same,TGI,[3],> 100 µM
same,CC50,[3]; [28],> 100 µM
same,GI50,[4],4.36 µM
same,TGI,[4],> 100 µM
same,CC50,[4]; [28],> 100 µM
same,GI50,[5],5.76 µM
same,TGI,[5],> 100 µM
same,CC50,[5]; [28],> 100 µM
same,GI50,[6],4.18 µM
same,TGI,[6],> 100 µM
same,CC50,[6]; [28],> 100 µM
same,GI50,[7],13.6 µM
same,TGI,[7],> 100 µM
same,CC50,[7]; [28],> 100 µM
same,GI50,[8],30.8 µM
same,TGI,[8],> 100 µM
same,CC50,[8]; [28],> 100 µM
same,GI50,[9],7.07 µM
same,TGI,[9],> 100 µM
same,CC50,[9]; [28],> 100 µM
same,GI50,[10],19.2 µM
same,TGI,[10],> 100 µM
same,CC50,[10]; [28],> 100 µM
same,GI50,[11],8.18 µM
same,TGI,[11],> 100 µM
same,CC50,[11]; [28],> 100 µM
same,GI50,[12],2.95 µM
same,TGI,[12],> 100 µM
same,CC50,[12]; [28],> 100 µM
same,GI50,[13],1.79 µM
same,TGI,[13],> 100 µM
same,CC50,[13]; [28],> 100 µM
same,GI50,[14],2.97 µM
same,TGI,[14],> 100 µM
same,CC50,[14]; [28],> 100 µM
same,GI50,[15],3.22 µM
same,TGI,[15],> 100 µM
same,CC50,[15]; [28],> 100 µM
same,GI50,[16],7.42 µM
same,TGI,[16],> 100 µM
same,CC50,[16]; [28],> 100 µM
same,GI50,[17],5.22 µM
same,TGI,[17],> 100 µM
same,CC50,[17]; [28],> 100 µM
same,GI50,[18],5.59 µM
same,TGI,[18],37.9 µM
same,CC50,[18]; [28],> 100 µM
same,GI50,[19],5.1 µM
same,TGI,[19],> 100 µM
same,CC50,[19]; [28],> 100 µM
same,GI50,[20],7.23 µM
same,TGI,[20],> 100 µM
same,CC50,[20]; [28],> 100 µM
same,GI50,[21],2.96 µM
same,TGI,[21],> 100 µM
same,CC50,[21]; [28],> 100 µM
same,GI50,[22],6.12 µM
same,TGI,[22],> 100 µM
same,CC50,[22]; [28],> 100 µM
same,GI50,[23],3.77 µM
same,TGI,[23],> 100 µM
same,CC50,[23]; [28],> 100 µM
same,GI50,[24],4.29 µM
same,TGI,[24],> 100 µM
same,CC50,[24]; [28],> 100 µM
same,GI50,[25],7.7 µM
same,TGI,[25],> 100 µM
same,CC50,[25]; [28],> 100 µM
same,GI50,[26],11 µM
same,TGI,[26],59.3 µM
same,CC50,[26]; [28],> 100 µM
same,GI50,[27],35.6 µM
same,TGI,[27],> 100 µM
same,CC50,[27]; [28],> 100 µM
